According to ChEMBL document CHEMBL4145607, “Tamarixetin Exhibits Anti-inflammatory Activity and Prevents Bacterial Sepsis by Increasing IL-10 Production” (J Nat Prod, 2018):
Activity calls are given as the source filed them. The rule behind the calls is not given here.

What was measured:
Mus musculus [1] = assay: Antiseptic activity in Balb/c mouse model of Escherichia coli K1 infection-induced sepsis assessed as reduction in serum ALT level at 1 mg/kg, ip pretreated for 1 hr followed by Escherichia coli K1 infection measured after 2 hrs by ELISA; type: functional, organism-based
Mus musculus [2] = assay: Antiseptic activity in Balb/c mouse model of Escherichia coli K1 infection-induced sepsis assessed as reduction in serum blood urea nitrogen level at 1 mg/kg, ip pretreated for 1 hr followed by Escherichia coli K1 infection measured after 2 hrs by ELISA; type: functional, organism-based
Mus musculus [3] = assay: Antiinflammatory activity in Balb/c mouse model of LPS-induced endotoxemia assessed as reduction in TNFalpha level in lungs at 1 mg/kg, ip pretreated for 1 hr followed by LPS-challenge measured after 12 hrs by ELISA; type: functional, organism-based
Outline: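 BALB/c mice got 1 mg·kg−1 i.p. 1 h before i.p. LPS 10 mg·kg−1. After 12 h, TNF-α and IL-6 in lung lysates were measured by sandwich ELISA. Means ± SEM.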

Mus musculus [4] = assay: Antiseptic activity in Balb/c mouse model of Escherichia coli K1 infection-induced sepsis assessed as reduction in bacterial count in liver at 1 mg/kg, ip pretreated for 1 hr followed by Escherichia coli K1 infection measured after 12 hrs; type: functional, organism-based
Outline: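 Pretreatment was 1 mg·kg−1 i.p. 1 h before i.p. E. coli K1 (1 × 10^6 CFU per mouse) in BALB/c mice. At 12 h, lungs, liver and kidneys were homogenized in PBS and diluted 1:1000. 10 μL was plated on LB agar, incubated 24 h at 37 °C, and colonies counted.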

BMDC [5] = assay: Inhibition of Escherichia coli DH5alpha infection-induced immune response in C57BL/6 mouse BMDC assessed as reduction in IL-12p70 secretion at 25 uM pretreated for 60 to 120 mins followed by Escherichia coli DH5alpha infection for 6 hrs by ELISA; type: functional, cell-based
Outline: (§1)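 C57BL/6 BMDCs received 25 μM compound and E. coli DH5α, 3 × 10^6 CFU·mL−1. Schedules were: compound 30 min before a 6 h infection; co-addition for 6 h; or compound for 30, 60, 90 or 120 min plus 6 h infection. Supernatant TNF-α, IL-6, IL-10 and IL-12p70 were measured by ELISA. At least three experiments in triplicate.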

[6] = biological target: T1, Toll-like receptor 4 (Mus musculus) (UniProt Q9QUK6); assay: Inhibition of LPS-induced TLR4 activation in C57BL/6 mouse BMDC assessed as reduction in Akt phosphorylation at 25 uM pretreated for 30 mins followed by LPS-challenge measured after 15 to 90 mins by Western blot analysis; type: cell-based
T1 sequence (whole entry): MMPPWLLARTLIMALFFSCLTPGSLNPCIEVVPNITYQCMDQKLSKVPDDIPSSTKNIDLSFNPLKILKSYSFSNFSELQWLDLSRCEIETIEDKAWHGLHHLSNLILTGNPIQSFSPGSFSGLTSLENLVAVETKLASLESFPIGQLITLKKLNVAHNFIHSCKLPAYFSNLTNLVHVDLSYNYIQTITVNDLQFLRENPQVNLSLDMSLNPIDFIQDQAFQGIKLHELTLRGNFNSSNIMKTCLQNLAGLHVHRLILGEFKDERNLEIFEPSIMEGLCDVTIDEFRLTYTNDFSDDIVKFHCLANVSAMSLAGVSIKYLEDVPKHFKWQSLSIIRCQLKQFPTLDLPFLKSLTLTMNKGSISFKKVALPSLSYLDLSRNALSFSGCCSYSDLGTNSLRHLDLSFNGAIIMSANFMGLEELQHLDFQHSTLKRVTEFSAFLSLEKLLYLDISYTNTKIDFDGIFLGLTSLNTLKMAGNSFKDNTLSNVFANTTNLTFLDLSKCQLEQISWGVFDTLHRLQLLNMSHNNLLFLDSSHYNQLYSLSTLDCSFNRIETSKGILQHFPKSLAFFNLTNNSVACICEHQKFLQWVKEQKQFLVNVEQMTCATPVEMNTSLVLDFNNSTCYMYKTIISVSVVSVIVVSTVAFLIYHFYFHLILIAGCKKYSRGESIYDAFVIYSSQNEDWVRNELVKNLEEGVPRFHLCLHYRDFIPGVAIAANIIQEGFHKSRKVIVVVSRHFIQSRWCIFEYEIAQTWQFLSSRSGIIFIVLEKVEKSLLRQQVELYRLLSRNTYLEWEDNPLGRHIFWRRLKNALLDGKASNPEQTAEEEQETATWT
Outline: (§2)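 BMDCs were pretreated 30 min with 25 μM compound, then stimulated with LPS 50 ng·mL−1 for the indicated times. Lysates (25 μg protein) were run on 10% SDS-PAGE and immunoblotted for phospho/total ERK, JNK, p38 and Akt, plus COX-2, IκBα and α-tubulin, with ECL detection. Representative of three experiments.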

Mus musculus [7] = assay: Antiinflammatory activity in Balb/c mouse model of LPS-induced endotoxemia assessed as reduction in serum ALT level at 1 mg/kg, ip pretreated for 1 hr followed by LPS-challenge measured after 12 hrs by ELISA; type: functional, organism-based
Outline: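 In BALB/c mice, 1 mg·kg−1 i.p. was given 1 h before LPS 10 mg·kg−1 i.p. After 12 h, serum AST, ALT and BUN were measured by ELISA. Means ± SEM.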

BMDC [8] = assay: Inhibition of Escherichia coli K1 infection-induced immune response in C57BL/6 mouse BMDC assessed as reduction in TNFalpha secretion at 25 uM pretreated for 60 to 120 mins followed by Escherichia coli K1 infection for 6 hrs by ELISA; type: functional, cell-based
Outline: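 BMDCs from C57BL/6 mice were given 25 μM compound and E. coli K1, […]. Timing was: compound 30 min before a 6 h infection; cotreatment for 6 h; or compound for 30–120 min with 6 h infection. Supernatant cytokines (TNF-α, IL-6, IL-10, IL-12p70) were measured by ELISA. At least three experiments in triplicate.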

[9] = biological target: T1, Toll-like receptor 4 (Mus musculus); assay: Inhibition of LPS-induced TLR4 activation in C57BL/6 mouse BMDC assessed as reduction in COX2 expression at 25 uM pretreated for 30 mins followed by LPS-challenge measured after 15 to 90 mins by Western blot analysis; type: cell-based; outline: as §2
[10] = biological target: T1, Toll-like receptor 4 (Mus musculus); assay: Inhibition of LPS-induced TLR4 activation in C57BL/6 mouse BMDC assessed as reduction in p38 phosphorylation at 25 uM pretreated for 30 mins followed by LPS-challenge measured after 15 to 90 mins by Western blot analysis; type: cell-based; outline: as §2
BMDC [11] = assay: Increase in microRNA187 expression in LPS-induced C57BL/6 mouse BMDC at 25 uM pretreated for 30 mins followed by LPS-challenge measured after 6 hrs by qRT-PCR analysis; type: functional, cell-based
Outline: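 Total RNA was extracted from BMDCs with TRIzol and reverse transcribed. miR-146a, miR-155 and miR-187 were quantified by real-time qPCR with gene-specific primers.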

BMDC [12] = assay: Inhibition of Escherichia coli DH5alpha infection-induced immune response in C57BL/6 mouse BMDC assessed as reduction in IL-6 secretion at 25 uM pretreated for 60 to 120 mins followed by Escherichia coli DH5alpha infection for 6 hrs by ELISA; type: functional, cell-based; outline: as §1

In the case of COc1ccc(-c2oc3cc(O)cc(O)c3c(=O)c2O)cc1O [TAMARIXETIN], the Activity (Mus musculus [1]) is reported as “Active”, the Activity (Mus musculus [2]) is reported as “Active” and the Activity (Mus musculus [3]) is reported as “Active”. The Activity (Mus musculus [4]) was “Active”, the inhibition (BMDC [5]) was “inactive” and the inhibition [6] was “Active”. The Activity (Mus musculus [7]) was “Active”, the inhibition (BMDC [8]) was “inactive” and the inhibition [9] was “Active”. For the same molecule, the inhibition [10] was “Active”, the Activity (BMDC [11]) was “Active” and the inhibition (BMDC [12]) was “inactive”.
